From ChEMBL document CHEMBL4477166, “18β-Glycyrrhetinic Acid Derivatives Possessing a Trihydroxylated A Ring Are Potent Gram-Positive Antibacterial Agents” (2016)
In brackets after ≈: the same amount, converted by molar mass. Activity calls are given as the source filed them. The rule behind the calls is not given here.

How the values were obtained:
Staphylococcus aureus [1] = experiment: Reduction in narG expression in Staphylococcus aureus ATCC 25923 at 0.5 times MIC by qRT-PCR analysis relative to control; assay type: functional, organism-based
Outline: (§1)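 Bacteria were grown in broth with compound at 0.5 × MIC or vehicle to exponential phase (OD620 = 0.4) and then pelleted. Total RNA was reverse-transcribed, and SYBR-based real-time PCR was run against housekeeping genes. Relative expression versus control was calculated by 2^−ΔΔCT. Mean ± SEM, n = 3, significance at p < 0.05.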

Staphylococcus aureus [2] = experiment: Antibacterial activity against Staphylococcus aureus ATCC 25923 at 0.5 times MIC by time-kill analysis; assay type: functional, organism-based
Outline: (§2)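 Time-kill in LB at 37 °C. B. subtilis or S. aureus suspensions were set at 5 × 10⁵ CFU/mL and exposed to 0.5×, 1×, 2× and 4× MIC alongside negative and positive controls. Samples of 1 mL were taken at 0, 2, 4, 6, 8, 12 and 24 h, serially diluted and plated for viable counts, and survival was calculated. Three repeats.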

Staphylococcus aureus [3] = experiment: Antibacterial activity against Staphylococcus aureus ATCC 25923 by time-kill analysis; assay type: functional, organism-based; outline: as §2
Streptomyces scabiei [4] = experiment: Antibacterial activity against Streptomyces scabiei CGMCC4.7610246 by microdilution assay; assay type: functional
Outline: (§3)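 Turbidimetric broth microdilution. Log-phase cells were washed and resuspended in broth (LB at 37 °C for B. subtilis and S. aureus; oat bran broth at 28 °C for S. scabies) and seeded at 1 × 10⁵ CFU/mL. Twofold serial dilutions were made with DMSO ≤1% (v/v). A620 was read, then plates were incubated with vigorous shaking. MIC was the lowest concentration with no apparent growth versus vehicle-only medium without cells. Run in triplicate.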

Streptomyces scabiei [5] = experiment: Antibacterial activity against Streptomyces scabiei CGMCC4.7610246 at 0.5 times MIC by time-kill analysis; assay type: functional, organism-based
Outline: (§4)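 Killing kinetics for S. scabies in oat bran broth at 28 °C, starting at 5 × 10⁵ CFU/mL. Exposure was 0.5×, 1×, 2× or 4× MIC, with negative and positive controls. Samples of 1 mL were withdrawn at 0, 4, 8, 16, 24 and 36 h, serially diluted and plated, and survival was calculated from colony counts. Performed in triplicate.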

Staphylococcus aureus [6] = experiment: Upregulation of hla expression in Staphylococcus aureus ATCC 25923 at 0.5 times MIC by qRT-PCR analysis relative to control; assay type: functional, organism-based; outline: as §1
Bacillus subtilis [7] = experiment: Antibacterial activity against Bacillus subtilis ATCC 6051 by time-kill analysis; assay type: functional, organism-based; outline: as §2
Staphylococcus aureus [8] = experiment: Inhibition of lytM expression in methicillin-resistant Staphylococcus aureus at 0.5 times MIC by qRT-PCR analysis; assay type: functional, organism-based
Outline: (§5)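 MRSA grown in broth containing either 0.5 × MIC of test compound or vehicle alone. Cells harvested at exponential phase (OD₆₂₀ = 0.4). Total RNA reverse-transcribed, then SYBR-based real-time PCR run. Relative expression computed by the 2^−ΔΔCT method against the vehicle control or the parent-acid-treated group. Mean ± SEM, n = 3; significance set at p < 0.05.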

Pseudomonas aeruginosa [9] = experiment: Antibacterial activity against Pseudomonas aeruginosa at 100 uM measured after 5 to 6 hrs by microdilution assay; assay type: functional, organism-based
Staphylococcus aureus [10] = experiment: Antibacterial activity against methicillin-resistant Staphylococcus aureus by microdilution assay; assay type: functional
Outline: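 Log-phase cells seeded at 1 × 10⁵ CFU/mL. Twofold serial dilutions made in broth with DMSO cosolvent, at most 1% v/v. Turbidity read at 620 nm before and after incubation with vigorous shaking. MIC is the lowest concentration with no apparent growth versus the medium-plus-vehicle control. Run in triplicate.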

Streptomyces scabiei [11] = experiment: Antibacterial activity against Streptomyces scabiei CGMCC4.7610246 by time-kill analysis; assay type: functional, organism-based; outline: as §4
Bacillus subtilis [12] = experiment: Upregulation of lytF expression in Bacillus subtilis ATCC 6051 at 0.5 times MIC by qRT-PCR analysis; assay type: functional, organism-based; outline: as §1
Staphylococcus aureus [13] = experiment: Effect on lytM expression in Staphylococcus aureus ATCC 25923 at 0.5 times MIC by qRT-PCR analysis; assay type: functional, organism-based; outline: as §1
Bacillus subtilis [14] = experiment: Upregulation of yqhB expression in Bacillus subtilis ATCC 6051 at 0.5 times MIC by qRT-PCR analysis relative to control; assay type: functional, organism-based; outline: as §1
Staphylococcus aureus [15] = experiment: Increase in fmhB expression in Staphylococcus aureus ATCC 25923 at 0.5 times MIC by qRT-PCR analysis relative to control; assay type: functional, organism-based; outline: as §1
Bacillus subtilis [16] = experiment: Upregulation of ykuD expression in Bacillus subtilis ATCC 6051 at 0.5 times MIC by qRT-PCR analysis; assay type: functional, organism-based; outline: as §1
Staphylococcus aureus [17] = experiment: Inhibition of hla expression in methicillin-resistant Staphylococcus aureus at 0.5 times MIC by qRT-PCR analysis relative to control; assay type: functional, organism-based; outline: as §5
Bacillus subtilis [18] = experiment: Upregulation of yhdT expression in Bacillus subtilis ATCC 6051 at 0.5 times MIC by qRT-PCR analysis relative to control; assay type: functional, organism-based; outline: as §1
Escherichia coli = experiment: Antibacterial activity against Escherichia coli at 100 uM measured after 5 to 6 hrs by microdilution assay; assay type: functional, organism-based
Staphylococcus aureus [19] = experiment: Inhibition of seaR expression in methicillin-resistant Staphylococcus aureus at 0.5 times MIC by qRT-PCR analysis relative to control; assay type: functional, organism-based; outline: as §5
Staphylococcus aureus [20] = experiment: Down regulation of mecA gene in methicillin-resistant Staphylococcus aureus at 0.5 times MIC by qRT-PCR analysis relative to control; assay type: functional, organism-based; outline: as §5
Staphylococcus aureus [21] = experiment: Increase in fmhB expression in Staphylococcus aureus at 0.5 times MIC by qRT-PCR analysis relative to 18-beta-glycyrrhetinic acid; assay type: functional, organism-based; outline: as §1
Bacillus subtilis [22] = experiment: Antibacterial activity against Bacillus subtilis ATCC 6051 by microdilution assay; assay type: functional; outline: as §3
Staphylococcus aureus [23] = experiment: Increase in fmhB expression in methicillin-resistant Staphylococcus aureus at 0.5 times MIC by qRT-PCR analysis relative to control; assay type: functional, organism-based; outline: as §5
Staphylococcus aureus [24] = experiment: Upregulation of seaR expression in Staphylococcus aureus ATCC 25923 at 0.5 times MIC by qRT-PCR analysis relative to control; assay type: functional, organism-based; outline: as §1
Pseudomonas aeruginosa [25] = experiment: Antibacterial activity against multi-drug resistant Pseudomonas aeruginosa at 100 uM measured after 5 to 6 hrs by microdilution assay; assay type: functional, organism-based
Outline: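 Log-phase cells seeded at 1 × 10⁵ CFU/mL. Single-dose screen at 100 μM, with DMSO cosolvent at most 1% v/v. Growth measured turbidimetrically at 620 nm, before and after incubation with vigorous shaking.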

Bacillus subtilis [26] = experiment: Reduction in mmD expression in Bacillus subtilis ATCC 6051 at 0.5 times MIC by qRT-PCR analysis relative to control; assay type: functional, organism-based; outline: as §1
Staphylococcus aureus [27] = experiment: Reduction in narG expression in methicillin-resistant Staphylococcus aureus at 0.5 times MIC by qRT-PCR analysis relative to control; assay type: functional, organism-based; outline: as §5
Staphylococcus aureus [28] = experiment: Antibacterial activity against Staphylococcus aureus ATCC 25923 by microdilution assay; assay type: functional; outline: as §3
Staphylococcus aureus [29] = experiment: Down regulation of mecA gene in methicillin-resistant Staphylococcus aureus at 0.5 times MIC by qRT-PCR analysis relative to 18-beta-glycyrrhetinic acid; assay type: functional, organism-based; outline: as §5
Staphylococcus aureus [30] = experiment: Increase in fmhB expression in Staphylococcus aureus ATCC 25923 at 0.5 times MIC by qRT-PCR analysis relative to 18-beta-glycyrrhetinic acid; assay type: functional, organism-based; outline: as §1
Bacillus subtilis [31] = experiment: Antibacterial activity against Bacillus subtilis ATCC 6051 at 0.5 times MIC by time-kill analysis; assay type: functional, organism-based; outline: as §2

**Q.** Which Activity (Staphylococcus aureus [1]) does the source give for `CCOC(=O)[C@@]1(C)CC[C@]2(C)CC[C@]3(C)C(=CC[C@@H]4[C@@]5(C)[C@@H](O)[C@H](O)[C@H](O)C(C)(C)[C@@H]5CC[C@]43C)[C@@H]2C1` here?
**A.** Active

**Q.** And the Activity (Staphylococcus aureus [2])?
**A.** inactive

**Q.** And the Activity (Staphylococcus aureus [3])?
**A.** Dose-dependent effect

**Q.** And the MIC (Streptomyces scabiei [4])?
**A.** 4.1 µg/mL (≈ 7.93 µM)

**Q.** What about the Activity (Streptomyces scabiei [5]) of the same molecule?
**A.** inactive

**Q.** And the Activity (Staphylococcus aureus [6])?
**A.** Active

**Q.** What about the Activity (Bacillus subtilis [7]) of the same molecule?
**A.** Dose-dependent effect

**Q.** What about the inhibition (Staphylococcus aureus [8]) of the same molecule?
**A.** Active

**Q.** And the Activity (Pseudomonas aeruginosa [9])?
**A.** inactive

**Q.** What about the MIC (Staphylococcus aureus [10]) of the same molecule?
**A.** 1 µg/mL (≈ 1.94 µM)

**Q.** And the Activity (Streptomyces scabiei [11])?
**A.** Dose-dependent effect

**Q.** And the Activity (Bacillus subtilis [12])?
**A.** Active

**Q.** And the Activity (Staphylococcus aureus [13])?
**A.** inactive

**Q.** What about the Activity (Bacillus subtilis [14]) of the same molecule?
**A.** Active

**Q.** What about the Activity (Staphylococcus aureus [15]) of the same molecule?
**A.** Active

**Q.** What about the Activity (Bacillus subtilis [16]) of the same molecule?
**A.** Active

**Q.** What about the inhibition (Staphylococcus aureus [17]) of the same molecule?
**A.** Active

**Q.** What about the Activity (Bacillus subtilis [18]) of the same molecule?
**A.** Active

**Q.** And the Activity (Escherichia coli)?
**A.** inactive

**Q.** What about the inhibition (Staphylococcus aureus [19]) of the same molecule?
**A.** Active

**Q.** What about the Activity (Staphylococcus aureus [20]) of the same molecule?
**A.** Active

**Q.** And the Activity (Staphylococcus aureus [21])?
**A.** Active

**Q.** And the MIC (Bacillus subtilis [22])?
**A.** 2 µg/mL (≈ 3.87 µM)

**Q.** And the Activity (Staphylococcus aureus [23])?
**A.** Active

**Q.** And the Activity (Staphylococcus aureus [24])?
**A.** Active

**Q.** And the Activity (Pseudomonas aeruginosa [25])?
**A.** inactive

**Q.** What about the Activity (Bacillus subtilis [26]) of the same molecule?
**A.** Active

**Q.** What about the Activity (Staphylococcus aureus [27]) of the same molecule?
**A.** Active

**Q.** What about the MIC (Staphylococcus aureus [28]) of the same molecule?
**A.** 1 µg/mL (≈ 1.94 µM)

**Q.** What about the Activity (Staphylococcus aureus [29]) of the same molecule?
**A.** Active

**Q.** And the Activity (Staphylococcus aureus [30])?
**A.** Active

**Q.** What about the Activity (Bacillus subtilis [31]) of the same molecule?
**A.** inactive
